According to ChEMBL document CHEMBL1157853, “Synthesis, pharmacological activity and comparative QSAR modeling of 1,5-N,N'-substituted-2-(substituted naphthalenesulphonyl) glutamamides as possible anticancer agents” (2010):

Tests used:
[1] = Antitumor activity against ip dosed mouse EAC implanted in Swiss albino mouse assessed as inhibition of ascitic fluid administered daily for 7 days measured on 9th day relative to control; assay type: functional, Ehrlich
How it was run: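 Female Swiss albino mice (18-20 g, 6 per group) implanted ip with 2×10^6 EAC cells/0.2 mL. Compound in phosphate buffer pH 7.2 (PBS + 2% Tween 80 when needed) given ip daily from day 2, seven doses; controls received vehicle. Day 9, after a 6 h fast, mice weighed before and after ascitic fluid removal; the difference is tumor weight. %TWI derived from mean test vs control weight.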

[2] = Antitumor activity against ip dosed mouse EAC implanted in Swiss albino mouse assessed as inhibition of ascitic cell administered daily for 7 days measured on 9th day relative to control; assay type: functional, Ehrlich
How it was run: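 Female Swiss albino mice (18-20 g, 6 per group, test vs vehicle control) given 2×10^6 EAC cells/0.2 mL ip. From day 2, compound in phosphate buffer pH 7.2 (2% Tween 80 in PBS if needed) given ip every 24 h for seven doses. Day 9, after a 6 h fast, ascitic fluid withdrawn and live cells counted by trypan blue and haemocytometer. %TCI derived from mean cells/ml in test vs control.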

Structure (SMILES) | inhibition (INH) [1] [%] | inhibition (INH) [2] [%]
CCNC(=O)CCC(NS(=O)(=O)c1ccc(Br)c2ccccc12)C(=O)NCC (configuration not stated) | 24.34 | 16.22
NC(=O)CCC(NS(=O)(=O)c1ccc(Br)c2ccccc12)C(N)=O (configuration not stated) | 36.46 | 58.25
CCCNC(=O)CCC(NS(=O)(=O)c1ccc(Br)c2ccccc12)C(=O)NCCC (configuration not stated) | 2.96 | 14.86
CCCCCNC(=O)CCC(NS(=O)(=O)c1ccc(Br)c2ccccc12)C(=O)NCCCCC (configuration not stated) | 22.81 | 10.42
CCCNC(=O)CCC(NS(=O)(=O)c1cccc2ccccc12)C(=O)NCCC (configuration not stated) | 16.15 | 14.21
CC(C)NC(=O)CCC(NS(=O)(=O)c1cccc2ccccc12)C(=O)NC(C)C (configuration not stated) | 17.74 | 43.96
CCCCNC(=O)CCC(NS(=O)(=O)c1cccc2ccccc12)C(=O)NCCCC (configuration not stated) | 14.34 | 16.17
CC(C)CNC(=O)CCC(NS(=O)(=O)c1cccc2ccccc12)C(=O)NCC(C)C (configuration not stated) | 11.93 | 61.96
CNC(=O)CCC(NS(=O)(=O)c1ccc(Br)c2ccccc12)C(=O)NC (configuration not stated) | 20.58 | 10.62
CCNC(=O)CCC(NS(=O)(=O)c1ccc(Cl)c2ccccc12)C(=O)NCC (configuration not stated) | 24.1 | 48.67
CCCNC(=O)CCC(NS(=O)(=O)c1ccc(Cl)c2ccccc12)C(=O)NCCC (configuration not stated) | 18.73 | 39.33
CC(C)NC(=O)CCC(NS(=O)(=O)c1ccc(Cl)c2ccccc12)C(=O)NC(C)C (configuration not stated) | 24.68 | 75.17
CCCCNC(=O)CCC(NS(=O)(=O)c1ccc(Cl)c2ccccc12)C(=O)NCCCC (configuration not stated) | 20.71 | 33.1
CCCCCNC(=O)CCC(NS(=O)(=O)c1cccc2ccccc12)C(=O)NCCCCC (configuration not stated) | 56.62 | 17.64
O=C(CCC(NS(=O)(=O)c1cccc2ccccc12)C(=O)NC1CCCCC1)NC1CCCCC1 (configuration not stated) | 43.58 | 53.76
O=C(CCC(NS(=O)(=O)c1cccc2ccccc12)C(=O)NCc1ccccc1)NCc1ccccc1 (configuration not stated) | 17.04 | 34.46

Structure (SMILES) | inhibition (INH) [1] [%] | inhibition (INH) [2] [%]
NC(=O)CCC(NS(=O)(=O)c1cccc2ccccc12)C(N)=O (configuration not stated) | 32.19 | 38.34
CNC(=O)CCC(NS(=O)(=O)c1cccc2ccccc12)C(=O)NC (configuration not stated) | 27.42 | 69.32
CCNC(=O)CCC(NS(=O)(=O)c1cccc2ccccc12)C(=O)NCC (configuration not stated) | 24.61 | 27.92
CCCCCCNC(=O)CCC(NS(=O)(=O)c1c(OC)ccc2ccccc12)C(=O)NCCCCCC (configuration not stated) | 5.19 | 14.79
CC(C)CNC(=O)CCC(NS(=O)(=O)c1ccc(Cl)c2ccccc12)C(=O)NCC(C)C (configuration not stated) | 15.2 | 41.28
CCCCCCNC(=O)CCC(NS(=O)(=O)c1ccc(Cl)c2ccccc12)C(=O)NCCCCCC (configuration not stated) | 15.95 | 50.51
O=C(CCC(NS(=O)(=O)c1ccc(Cl)c2ccccc12)C(=O)NCc1ccccc1)NCc1ccccc1 (configuration not stated) | 22.69 | 22.94
CNC(=O)CCC(NS(=O)(=O)c1ccc(Cl)c2ccccc12)C(=O)NC (configuration not stated) | 20.57 | 46.52
NC(=O)CCC(NS(=O)(=O)c1ccc(Cl)c2ccccc12)C(N)=O (configuration not stated) | 55.21 | 48.52
COc1ccc2ccccc2c1S(=O)(=O)NC(CCC(=O)NC1CCCCC1)C(=O)NC1CCCCC1 (configuration not stated) | 13.52 | 4.34
O=C(CCC(NS(=O)(=O)c1ccc(Br)c2ccccc12)C(=O)NCc1ccccc1)NCc1ccccc1 (configuration not stated) | 8.99 | 23.5
COc1ccc2ccccc2c1S(=O)(=O)NC(CCC(=O)NCc1ccccc1)C(=O)NCc1ccccc1 (configuration not stated) | 7.57 | 18.78
[N-]=[N+]=CC(=O)CC[C@H](N)C(=O)O [6-DIAZO-5-OXO-L-NORLEUCINE] | 100 | 100
[N-]=[N+]=CC(=O)OC[C@H](N)C(=O)O [AZASERINE] | 100 | 100
CO[C@@]12[C@H](COC(N)=O)C3=C(C(=O)C(C)=C(N)C3=O)N1C[C@@H]1N[C@@H]12 [MITOMYCIN] | 100 | 100
